Source: PubChem BioAssay
Hits are enriched below; roughly 3.4% of the tested compounds scored in any of these assays.
VIM-2 inh: blocks Pseudomonas aeruginosa VIM-2 metallo-beta-lactamase. purified VIM-2, nitrocefin hydrolysis, epi-absorbance fluorescence. inhibition, % at 5.6 µM. actives 0.89% (n = 290,000);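 active means inhibition above the mean of all tested compounds plus 3 SD, cutoff set per screening run, cut at about 7.5% in these data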;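 further: red hydrolysis product quenches plate fluorescence so inhibitors raise well fluorescence; 0% = enzyme with DMSO and 100% = DMSO without enzyme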
IMP-1 inh: blocks Pseudomonas aeruginosa IMP-1 metallo-beta-lactamase. purified IMP-1, nitrocefin hydrolysis, epi-absorbance fluorescence. inhibition, % at 5.6 µM. actives 0.45% (n = 290,000). AID 1556;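 active means inhibition above the mean plus 3 SD of all compounds in the same screening run, cut at about 4.5% in these data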;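 further: 0% = IMP-1 with DMSO and 100% = DMSO wells lacking enzyme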
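system = purified recombinant IMP-1 beta-lactamase | amount = 0.2 nM IMP-1, as dispensed | medium = HEPES buffer pH 7.1 with ZnSO4 and Brij 35 | times = 25 °C, 15 min preincubation, 25 min reaction | detection = plate fluorescence quenching by hydrolysis product, ex 480/em 530 nm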
MEKK2wt PB1 HTS: raises or lowers MEK5 binding to wildtype human MEKK2 PB1 domain. bead flow cytometry, Alexa488-MEK5 binding to MEKK2 WT; actives lie on both sides. Q9Y2U5. binding response (% of control), % at 10 µM. AID 1531. actives 1.1% (n = 290,000); in the data active means binding response below about 67% or above about 130%
MEKK3 PB1 HTS: MEKK3-MEK5 PB1 interaction, increase or decrease | Q99759 | binding response (% of control), % at 10 µM | actives 1.4% (n = 290,000) | bead-based flow cytometry, Alexa488-MEK5 binding to MEKK3; actives lie on both sides; 0 = blocked by unlabeled MEK5, 100 = vehicle;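 active means binding response more than 3 SD above or below the average of its plate-row segment, actives on both sides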;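 further: Alexa488 bead fluorescence after subtracting the streptavidin-only scavenger bead signal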
Target sequence (Q99759 whole entry, looked up): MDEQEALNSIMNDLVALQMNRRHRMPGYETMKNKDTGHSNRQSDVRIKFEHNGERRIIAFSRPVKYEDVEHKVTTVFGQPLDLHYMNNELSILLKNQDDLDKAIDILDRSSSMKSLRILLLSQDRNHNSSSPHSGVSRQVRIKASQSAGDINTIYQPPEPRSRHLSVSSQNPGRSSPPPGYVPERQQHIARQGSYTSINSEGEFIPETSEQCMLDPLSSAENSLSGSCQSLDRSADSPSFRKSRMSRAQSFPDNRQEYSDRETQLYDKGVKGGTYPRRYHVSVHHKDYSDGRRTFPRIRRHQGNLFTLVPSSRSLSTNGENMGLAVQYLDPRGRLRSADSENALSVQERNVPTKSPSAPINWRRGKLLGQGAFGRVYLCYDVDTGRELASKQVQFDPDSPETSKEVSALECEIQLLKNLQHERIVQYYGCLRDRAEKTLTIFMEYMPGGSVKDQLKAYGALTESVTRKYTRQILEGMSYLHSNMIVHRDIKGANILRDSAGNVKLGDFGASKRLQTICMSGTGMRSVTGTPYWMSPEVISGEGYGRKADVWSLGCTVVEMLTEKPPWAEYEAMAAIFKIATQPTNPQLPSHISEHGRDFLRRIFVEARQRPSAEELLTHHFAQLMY
MEKK2 mut-MEK5: signal of MEK5 binding to mutant human MEKK2 PB1 domain; percent response, % at 10 µM; actives 0.35% (n = 290,000); bead flow cytometry, Alexa488-MEK5 binding to MEKK2 mutant; in the data active means percent response above about 24%, passing the limit was not always enough
MEKK2wt confirm: raises or lowers MEK5 binding to wildtype human MEKK2, retest | shares compounds with MEKK3 PB1 HTS | bead flow cytometry, Alexa488-MEK5 binding to MEKK2 WT; actives lie on both sides | binding response (% of control), % at 10 µM | actives 2.4% (n = 5,900) | AID 1892; in the data active means binding response below about 16% or above about 210%; inactive means in between
MEKK2mut-MEK5: signal of MEK5 binding to mutant human MEKK2, retest; shares compounds with MEKK3 PB1 HTS; bead flow cytometry, Alexa488-MEK5 binding to MEKK2 mutant; percent response, % at 10 µM; actives 2% (n = 5,900); AID 1893; in the data active means percent response mostly above about 71%, no sharp cut-off; inactive means mostly below about 38%;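 further: higher means compound restores mutant binding toward wildtype level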
MEKK3-MEK5 inh: MEKK3-MEK5 PB1 inhibition, single concentration confirmation | shares compounds with MEKK3 PB1 HTS | bead flow cytometry, Alexa488-MEK5 binding to MEKK3; hits give low values | binding response (% of control), % at 10 µM | actives 1.8% (n = 5,900);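 active means binding response below 72% of control, or above a set upper limit, though filed actives all read lower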;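 further: 100% = DMSO only wells and 0% = binding blocked by excess unlabeled MEK5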
An asterisk follows results filed as active; [ ] = remark or other dose.

For Cc1ccc(SCc2cc(=O)[nH]c(/N=C(\N)Nc3cccc4ccccc34)n2)cc1 the results were VIM-2 inh -1, IMP-1 inh -1, MEKK2wt PB1 HTS 108, MEKK3 PB1 HTS 137*, MEKK2 mut-MEK5 0, MEKK2wt confirm 101, MEKK2mut-MEK5 -7 and MEKK3-MEK5 inh 104.
O=C1OC(c2ccccc2)C2(CCCC2)C(=O)C12CCCC2 (configuration not stated) was read as VIM-2 inh -1, IMP-1 inh 1, MEKK2wt PB1 HTS 105, MEKK3 PB1 HTS 106 and MEKK2 mut-MEK5 -1.
`CCOc1cc(CNC2CCCC2)cc(Cl)c1OCc1ccc(F)cc1` gave VIM-2 inh -3, IMP-1 inh 0, MEKK2wt PB1 HTS 144*, MEKK3 PB1 HTS 101, MEKK2 mut-MEK5 14, MEKK2wt confirm 149, MEKK2mut-MEK5 26 and MEKK3-MEK5 inh 97.
`CC(NCc1ccc(OCc2ccc(Cl)cc2)cc1)C(O)c1ccccc1` (configuration not stated) gave VIM-2 inh -4, IMP-1 inh -2, MEKK2wt PB1 HTS 144*, MEKK3 PB1 HTS 94, MEKK2 mut-MEK5 4, MEKK2wt confirm 160, MEKK2mut-MEK5 33 and MEKK3-MEK5 inh 96.
`COC(=O)c1cc(C#N)c(OC(C)C)nc1C` gave VIM-2 inh -3, IMP-1 inh -3, MEKK2wt PB1 HTS 123, MEKK3 PB1 HTS 142*, MEKK2 mut-MEK5 7, MEKK2wt confirm 98, MEKK2mut-MEK5 -3 and MEKK3-MEK5 inh 97.
Cc1cc(C)cc(NC(=S)NCc2cccnc2)c1 was read as VIM-2 inh 0, IMP-1 inh -2, MEKK2wt PB1 HTS 109, MEKK3 PB1 HTS 142*, MEKK2 mut-MEK5 0, MEKK2wt confirm 101, MEKK2mut-MEK5 0 and MEKK3-MEK5 inh 99.
COc1cc(-c2nnn(CC(=O)NC3CCS(=O)(=O)C3)n2)ccc1OCc1ccccc1 (configuration not stated) was read as VIM-2 inh -2, IMP-1 inh 0, MEKK2wt PB1 HTS 0.0*[inhibitor], MEKK3 PB1 HTS 0.0*[inhibitor], MEKK2 mut-MEK5 -24, MEKK2wt confirm 105, MEKK2mut-MEK5 1 and MEKK3-MEK5 inh 106.
Cc1nc([N+](=O)[O-])c(Br)n1CC(=O)c1ccc(Br)cc1 was read as VIM-2 inh -2, IMP-1 inh -4, MEKK2wt PB1 HTS 126, MEKK3 PB1 HTS 133*, MEKK2 mut-MEK5 6, MEKK2wt confirm 93, MEKK2mut-MEK5 -12 and MEKK3-MEK5 inh 95.
`Cc1ccccc1OCC(=O)Nc1ccc(S(=O)(=O)Nc2ccccn2)cc1` gave VIM-2 inh -5, IMP-1 inh -2, MEKK2wt PB1 HTS 109, MEKK3 PB1 HTS 136*, MEKK2 mut-MEK5 0, MEKK2wt confirm 96, MEKK2mut-MEK5 1 and MEKK3-MEK5 inh 100.
`Cc1ccc(-c2nnc(N3CCOCC3)c3ccccc23)cc1S(=O)(=O)NCc1cccnc1` gave VIM-2 inh -1, IMP-1 inh -3, MEKK2wt PB1 HTS 104, MEKK3 PB1 HTS 103 and MEKK2 mut-MEK5 4.
Screening Cc1ccc2c(c1)c(C)c(C)n2CC(O)Cn1nc(C)cc1C (configuration not stated) returned VIM-2 inh -3, IMP-1 inh -3, MEKK2wt PB1 HTS 39*[inhibitor], MEKK3 PB1 HTS 110, MEKK2 mut-MEK5 3, MEKK2wt confirm 100, MEKK2mut-MEK5 1 and MEKK3-MEK5 inh 102.
`O=C(CNC(=O)c1ccc(N2C(=O)c3ccccc3C2=O)cc1)OCC(=O)c1cccc2ccccc12` gave VIM-2 inh 1, IMP-1 inh -2, MEKK2wt PB1 HTS 4.0*[inhibitor], MEKK3 PB1 HTS 2.0*[inhibitor], MEKK2 mut-MEK5 -8, MEKK2wt confirm 100, MEKK2mut-MEK5 -2 and MEKK3-MEK5 inh 101.
Screening CN(C(=S)Nc1ccc(Oc2ccccc2)cc1)c1ccc(O)cc1 returned VIM-2 inh -4, IMP-1 inh -3, MEKK2wt PB1 HTS 105, MEKK3 PB1 HTS 115 and MEKK2 mut-MEK5 4.
For CC(C)(C)C1CCC(OC(=O)C[N+]2(C)CCCC2)CC1 (configuration not stated) the results were VIM-2 inh 3, IMP-1 inh -1, MEKK2wt PB1 HTS 59, MEKK3 PB1 HTS 56 and MEKK2 mut-MEK5 -16.
`O=C(OC1CCCCC1)c1ccc2c(c1)C1C=CCC1C(C(=O)O)N2` (configuration not stated) gave VIM-2 inh -3 and IMP-1 inh -2.
Screening CCCCOC(=O)NC1(C)CCS(=O)(=O)C1 (configuration not stated) returned VIM-2 inh -3, IMP-1 inh -2, MEKK2wt PB1 HTS 76, MEKK3 PB1 HTS 81 and MEKK2 mut-MEK5 -2.
For O=C(CCn1nc(-c2ccccc2)c2ccccc2c1=O)NN1CCOCC1 the results were VIM-2 inh -1, IMP-1 inh -3, MEKK2wt PB1 HTS 103, MEKK3 PB1 HTS 103 and MEKK2 mut-MEK5 2.
Screening Cc1nc(CS(=O)(=O)c2ccccn2)sc1C(=O)NNC(=O)c1ccccc1 returned VIM-2 inh -3, IMP-1 inh -2, MEKK2wt PB1 HTS 104, MEKK3 PB1 HTS 104 and MEKK2 mut-MEK5 -2.
For Cc1ccc(Nc2nc(NCc3ccco3)c3ccccc3n2)cc1 the results were VIM-2 inh 0, IMP-1 inh 1, MEKK2wt PB1 HTS 191*, MEKK3 PB1 HTS 107, MEKK2 mut-MEK5 77*, MEKK2wt confirm 177, MEKK2mut-MEK5 49 and MEKK3-MEK5 inh 102.
CCOC(=O)c1nnn(-c2nc(OC)nc(N3CCCC3)n2)c1-c1ccccc1 was read as VIM-2 inh -2 and IMP-1 inh -1.
`COc1ccc(N2CCN(C(=O)c3ccc(Br)cc3)CC2)c([N+](=O)[O-])c1` gave VIM-2 inh -4, IMP-1 inh -2, MEKK2wt PB1 HTS 96, MEKK3 PB1 HTS 91 and MEKK2 mut-MEK5 -2.
`CC1=N/C(=C\c2ccc([N+](=O)[O-])cc2)C(=O)N1c1cc(Cl)ccc1C` gave VIM-2 inh -2, IMP-1 inh -3, MEKK2wt PB1 HTS 52*[inhibitor], MEKK3 PB1 HTS 90, MEKK2 mut-MEK5 -3, MEKK2wt confirm 81, MEKK2mut-MEK5 -17 and MEKK3-MEK5 inh 95.
